The record followed here is ChEMBL document CHEMBL4138284, “Biomimetic Stereoselective Sulfa-Michael Addition Leads to Platensimycin and Platencin Sulfur Analogues against Methicillin-Resistant Staphylococcus aureus” (J Nat Prod, 2018).

Molecules are shown by their SMILES. ≈ marks a conversion by molar mass, not a printed value.

The test system of the first experiment is Staphylococcus aureus. Description: Antibacterial activity against methicillin-resistant Staphylococcus aureus isolate 8 incubated overnight by agar dilution method. In kind it is functional. The procedure, abridged: (§1)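 MIC by agar dilution. Strains were grown overnight in LB broth and diluted, then about 10^4 CFU (2 μL spots) were spotted onto LB agar plates containing test compound at 0.5 to 8 μg mL−1 agar. Plates were incubated overnight at 37 °C and inspected for growth. Clinical MSSA and MRSA isolates came from local hospitals.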
Take `C[C@]12C[C@]34C[C@@H]1C[C@H](O2)[C@H]3[C@](C)(CCC(=O)Nc1c(O)ccc(C(=O)O)c1O)C(=O)C[C@@H]4SC(=O)c1ccc([N+](=O)[O-])cc1`: the MIC was determined as 1 µg/mL (≈ 1.6 µM).
Same read-out and setting: in the case of `C[C@]12C[C@]34C[C@@H]1C[C@H](O2)[C@H]3[C@](C)(CCC(=O)Nc1c(O)ccc(C(=O)O)c1O)C(=O)C[C@@H]4SC(=O)c1cccc(C(F)(F)F)c1` it was 1 µg/mL (≈ 1.54 µM).

In another experiment the test system is Staphylococcus aureus. Description: Antibacterial activity against methicillin-sensitive Staphylococcus aureus isolate 2 incubated overnight by agar dilution method. In kind it is functional. The procedure, abridged:
as §1
As for `C[C@]12C[C@]34C[C@@H]1C[C@H](O2)[C@H]3[C@](C)(CCC(=O)Nc1c(O)ccc(C(=O)O)c1O)C(=O)C[C@@H]4SC(=O)c1ccc([N+](=O)[O-])cc1`, the lowest concentration to inhibit growth (MIC) was 1 µg/mL (≈ 1.6 µM).
For `C[C@]12C[C@]34C[C@@H]1C[C@H](O2)[C@H]3[C@](C)(CCC(=O)Nc1c(O)ccc(C(=O)O)c1O)C(=O)C[C@@H]4SC(=O)c1cccc(C(F)(F)F)c1`, the MIC amounted to 1 µg/mL (≈ 1.54 µM).

The subject of another experiment is Staphylococcus aureus. Description: Antibacterial activity against methicillin-sensitive Staphylococcus aureus isolate 4 incubated overnight by agar dilution method. It is filed as functional. Summed up: as §1
As to `C[C@]12C[C@]34C[C@@H]1C[C@H](O2)[C@H]3[C@](C)(CCC(=O)Nc1c(O)ccc(C(=O)O)c1O)C(=O)C[C@@H]4SC(=O)c1ccc([N+](=O)[O-])cc1`, the MIC came to 1 µg/mL (≈ 1.6 µM).
Consider `C[C@]12C[C@]34C[C@@H]1C[C@H](O2)[C@H]3[C@](C)(CCC(=O)Nc1c(O)ccc(C(=O)O)c1O)C(=O)C[C@@H]4SC(=O)c1cccc(C(F)(F)F)c1`, for which inhibition of growth (MIC) required 0.5 µg/mL (≈ 0.772 µM).

In a further experiment the test system is Staphylococcus aureus. Nature of the experiment: Antibacterial activity against methicillin-resistant Staphylococcus aureus isolate 7 incubated overnight by agar dilution method. It is filed as functional. The procedure, abridged:
as §1
Compound `C[C@]12C[C@]34C[C@@H]1C[C@H](O2)[C@H]3[C@](C)(CCC(=O)Nc1c(O)ccc(C(=O)O)c1O)C(=O)C[C@@H]4SC(=O)c1ccc([N+](=O)[O-])cc1` came in with an MIC of 2 µg/mL (≈ 3.2 µM).
Compound `C[C@]12C[C@]34C[C@@H]1C[C@H](O2)[C@H]3[C@](C)(CCC(=O)Nc1c(O)ccc(C(=O)O)c1O)C(=O)C[C@@H]4SC(=O)c1cccc(C(F)(F)F)c1` registered an MIC of 2 µg/mL (≈ 3.09 µM).

The next experiment relates to Staphylococcus aureus. Description: Antibacterial activity against methicillin-sensitive Staphylococcus aureus isolate 3 incubated overnight by agar dilution method. It is filed as functional. Summed up:
as §1
For `C[C@]12C[C@]34C[C@@H]1C[C@H](O2)[C@H]3[C@](C)(CCC(=O)Nc1c(O)ccc(C(=O)O)c1O)C(=O)C[C@@H]4SC(=O)c1ccc([N+](=O)[O-])cc1`, the MIC was 1 µg/mL (≈ 1.6 µM).
As for `C[C@]12C[C@]34C[C@@H]1C[C@H](O2)[C@H]3[C@](C)(CCC(=O)Nc1c(O)ccc(C(=O)O)c1O)C(=O)C[C@@H]4SC(=O)c1cccc(C(F)(F)F)c1`, the MIC was found to be 1 µg/mL (≈ 1.54 µM).

A further experiment deals with Staphylococcus aureus. Nature of the experiment: Antibacterial activity against methicillin-resistant Staphylococcus aureus isolate 5 incubated overnight by agar dilution method. In kind it is functional. The procedure, abridged: as §1
Compound `C[C@]12C[C@]34C[C@@H]1C[C@H](O2)[C@H]3[C@](C)(CCC(=O)Nc1c(O)ccc(C(=O)O)c1O)C(=O)C[C@@H]4SC(=O)c1ccc([N+](=O)[O-])cc1` registered a minimal inhibitory concentration (MIC) of 2 µg/mL (≈ 3.2 µM).
For `C[C@]12C[C@]34C[C@@H]1C[C@H](O2)[C@H]3[C@](C)(CCC(=O)Nc1c(O)ccc(C(=O)O)c1O)C(=O)C[C@@H]4SC(=O)c1cccc(C(F)(F)F)c1`, the MIC was found to be 1 µg/mL (≈ 1.54 µM).

A further experiment relates to Staphylococcus aureus. Nature of the experiment: Antibacterial activity against methicillin-resistant Staphylococcus aureus isolate 11 incubated overnight by agar dilution method. In kind it is functional. The procedure, abridged: as §1
Consider `C[C@]12C[C@]34C[C@@H]1C[C@H](O2)[C@H]3[C@](C)(CCC(=O)Nc1c(O)ccc(C(=O)O)c1O)C(=O)C[C@@H]4SC(=O)c1ccc([N+](=O)[O-])cc1`, for which it took 8 µg/mL (≈ 12.8 µM) to inhibit growth (MIC).
As to `C[C@]12C[C@]34C[C@@H]1C[C@H](O2)[C@H]3[C@](C)(CCC(=O)Nc1c(O)ccc(C(=O)O)c1O)C(=O)C[C@@H]4SC(=O)c1cccc(C(F)(F)F)c1`, it took 2 µg/mL (≈ 3.09 µM) to inhibit growth (MIC).

Another experiment concerns Staphylococcus aureus. Description: Antibacterial activity against methicillin-resistant Staphylococcus aureus isolate 10 incubated overnight by agar dilution method. It is filed as functional. The procedure, abridged:
as §1
For the compound `C[C@]12C[C@]34C[C@@H]1C[C@H](O2)[C@H]3[C@](C)(CCC(=O)Nc1c(O)ccc(C(=O)O)c1O)C(=O)C[C@@H]4SC(=O)c1ccc([N+](=O)[O-])cc1`, the lowest concentration to inhibit growth (MIC) was 1 µg/mL (≈ 1.6 µM).
On to `C[C@]12C[C@]34C[C@@H]1C[C@H](O2)[C@H]3[C@](C)(CCC(=O)Nc1c(O)ccc(C(=O)O)c1O)C(=O)C[C@@H]4SC(=O)c1cccc(C(F)(F)F)c1`, for which the MIC is 1 µg/mL (≈ 1.54 µM).

In another experiment the test system is Staphylococcus aureus. Description: Antibacterial activity against methicillin-resistant Staphylococcus aureus isolate 6 incubated overnight by agar dilution method. It is filed as functional. Summed up: as §1
`C[C@]12C[C@]34C[C@@H]1C[C@H](O2)[C@H]3[C@](C)(CCC(=O)Nc1c(O)ccc(C(=O)O)c1O)C(=O)C[C@@H]4SC(=O)c1ccc([N+](=O)[O-])cc1` came in with an MIC of 1 µg/mL (≈ 1.6 µM).
`C[C@]12C[C@]34C[C@@H]1C[C@H](O2)[C@H]3[C@](C)(CCC(=O)Nc1c(O)ccc(C(=O)O)c1O)C(=O)C[C@@H]4SC(=O)c1cccc(C(F)(F)F)c1` yielded an MIC of 1 µg/mL (≈ 1.54 µM).

The next experiment has as its system Staphylococcus aureus. Nature of the experiment: Antibacterial activity against Staphylococcus aureus ATCC 29213 incubated overnight by agar dilution method. It is filed as functional. Summed up:
as §1
As to `C[C@]12C[C@]34C[C@@H]1C[C@H](O2)[C@H]3[C@](C)(CCC(=O)Nc1c(O)ccc(C(=O)O)c1O)C(=O)C[C@@H]4SC(=O)c1ccc([N+](=O)[O-])cc1`, the MIC is 1 µg/mL (≈ 1.6 µM).
The compound `C[C@]12C[C@]34C[C@@H]1C[C@H](O2)[C@H]3[C@](C)(CCC(=O)Nc1c(O)ccc(C(=O)O)c1O)C(=O)C[C@@H]4SC(=O)c1cccc(C(F)(F)F)c1` came in with an MIC of 2 µg/mL (≈ 3.09 µM).

The test system of a further experiment is Staphylococcus aureus. Description: Antibacterial activity against methicillin-resistant Staphylococcus aureus isolate 9 incubated overnight by agar dilution method. In kind it is functional. The procedure, abridged:
as §1
The compound `C[C@]12C[C@]34C[C@@H]1C[C@H](O2)[C@H]3[C@](C)(CCC(=O)Nc1c(O)ccc(C(=O)O)c1O)C(=O)C[C@@H]4SC(=O)c1ccc([N+](=O)[O-])cc1` had an MIC of 1 µg/mL (≈ 1.6 µM).
As for `C[C@]12C[C@]34C[C@@H]1C[C@H](O2)[C@H]3[C@](C)(CCC(=O)Nc1c(O)ccc(C(=O)O)c1O)C(=O)C[C@@H]4SC(=O)c1cccc(C(F)(F)F)c1`, the lowest concentration to inhibit growth (MIC) was 1 µg/mL (≈ 1.54 µM).

The test system of a further experiment is Staphylococcus aureus. Description: Antibacterial activity against methicillin-sensitive Staphylococcus aureus isolate 1 incubated overnight by agar dilution method. In kind it is functional. The procedure, abridged: as §1
With `C[C@]12C[C@]34C[C@@H]1C[C@H](O2)[C@H]3[C@](C)(CCC(=O)Nc1c(O)ccc(C(=O)O)c1O)C(=O)C[C@@H]4SC(=O)c1ccc([N+](=O)[O-])cc1`, the MIC was 1 µg/mL (≈ 1.6 µM).
For `C[C@]12C[C@]34C[C@@H]1C[C@H](O2)[C@H]3[C@](C)(CCC(=O)Nc1c(O)ccc(C(=O)O)c1O)C(=O)C[C@@H]4SC(=O)c1cccc(C(F)(F)F)c1`, 1 µg/mL (≈ 1.54 µM) was the least that counted as inhibitory (MIC).
